The nature of data set [1]: Stability in rat plasma after 3 hrs. Type of data set: ADME, cell-free. Conditions: read-out: Stability. In short, it runs like this: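 Rat plasma incubation for 3 h; stability reported as percent of compound remaining.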
For data set [2], the system named is Mus musculus. Briefly: Antiarrhythmic activity in calcium chloride-induced mouse arrhythmia model assessed as prolongation of time to conduct cardiac block at 10 pmol/kg, iv relative to control. The class given is functional, Heart. In short, it runs like this: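 Mice received an intravenous infusion of CaCl2 after IV test compound. The read-out was time to cardiac conduction block, expressed as percent increase over control. Values are means of at least three experiments with standard deviation.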

A short description of data set [3]: Clearance in CD1 mouse at 1 mg/kg, iv. Type of data set: ADME, organism-based. Set-up: dose 1 mg/kg, route intravenous. To be noted: in vivo. The essentials: (§1)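 CD-1 mice were dosed IV at a nominal 1 mg/kg (actual 0.77 mg/kg or 1.6 mg/kg for some compounds) and PO at 5 mg/kg. Parameters were derived from mean drug concentration, N = 3 animals/time point.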
Data set [4] in a line: Volume of distribution at steady state in CD1 mouse at 1 mg/kg, iv. Type of data set: ADME, organism-based. The arrangement: dose 1 mg/kg, route intravenous. To be noted: in vivo, read-out: Vdss. The essentials:
as §1

A short description of data set [5]: Inhibition of CYP450. The class given is ADME.
Data set [6] deals with Mus musculus. The experiment in a line: Antiarrhythmic activity in calcium chloride-induced mouse arrhythmia model assessed as prolongation of time to conduct cardiac block at 1 to 30 mg/kg, po relative to control. The class given is functional, organism-based. Conditions: Heart. In short, it runs like this:
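Compounds were given orally at 1–30 mg/kg to mice, which then received an intravenous CaCl2 infusion. The read-out was prolongation of time to conduction block versus control.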

The target of data set [7] is Voltage-gated inwardly rectifying potassium channel KCNH2 (Homo sapiens, UniProt Q12809). The experiment in a line: Inhibition of human ERG.
A short description of data set [8]: Half life in CD1 mouse at 5 mg/kg, po. The class given is ADME, organism-based. The arrangement: dose 5 mg/kg, route oral. To be noted: in vivo. In short, it runs like this: as §1
A short description of data set [9]: Metabolic stability in rat liver microsomes assessed as half life. Type of data set: ADME, Microsome. (In general: Liver microsomes are vesicles of endoplasmic reticulum, rich in cytochrome P450 enzymes.)
The nature of data set [10]: Oral bioavailability in CD1 mouse at 5 mg/kg. Type of data set: ADME, organism-based. Conditions: in vivo. The essentials:
as §1

Data set [11] is described as follows: AUC in CD1 mouse at 5 mg/kg, po. Type of data set: ADME, organism-based. Set-up: dose 5 mg/kg, route oral. Conditions: plasma. The essentials: as §1
A short description of data set [12]: Tmax in CD1 mouse at 5 mg/kg, po. The class given is ADME, organism-based. Set-up: dose 5 mg/kg, route oral. Conditions: in vivo. The essentials: as §1
The nature of data set [13]: Half life in CD1 mouse at 1 mg/kg, iv. Type of data set: ADME, organism-based. Set-up: dose 1 mg/kg, route intravenous. To be noted: in vivo. The essentials: as §1
Data set [14] can be described thus: Metabolic stability in human liver microsomes assessed as half life. Type of data set: ADME, Microsome.
The nature of data set [15]: Cmax in CD1 mouse at 5 mg/kg, po. To be noted: in vivo. Type of data set: ADME, organism-based. The arrangement: dose 5 mg/kg, route oral. In short, it runs like this: as §1

The source made the active and inactive calls.

Sequence of Voltage-gated inwardly rectifying potassium channel KCNH2 (Q12809 whole entry): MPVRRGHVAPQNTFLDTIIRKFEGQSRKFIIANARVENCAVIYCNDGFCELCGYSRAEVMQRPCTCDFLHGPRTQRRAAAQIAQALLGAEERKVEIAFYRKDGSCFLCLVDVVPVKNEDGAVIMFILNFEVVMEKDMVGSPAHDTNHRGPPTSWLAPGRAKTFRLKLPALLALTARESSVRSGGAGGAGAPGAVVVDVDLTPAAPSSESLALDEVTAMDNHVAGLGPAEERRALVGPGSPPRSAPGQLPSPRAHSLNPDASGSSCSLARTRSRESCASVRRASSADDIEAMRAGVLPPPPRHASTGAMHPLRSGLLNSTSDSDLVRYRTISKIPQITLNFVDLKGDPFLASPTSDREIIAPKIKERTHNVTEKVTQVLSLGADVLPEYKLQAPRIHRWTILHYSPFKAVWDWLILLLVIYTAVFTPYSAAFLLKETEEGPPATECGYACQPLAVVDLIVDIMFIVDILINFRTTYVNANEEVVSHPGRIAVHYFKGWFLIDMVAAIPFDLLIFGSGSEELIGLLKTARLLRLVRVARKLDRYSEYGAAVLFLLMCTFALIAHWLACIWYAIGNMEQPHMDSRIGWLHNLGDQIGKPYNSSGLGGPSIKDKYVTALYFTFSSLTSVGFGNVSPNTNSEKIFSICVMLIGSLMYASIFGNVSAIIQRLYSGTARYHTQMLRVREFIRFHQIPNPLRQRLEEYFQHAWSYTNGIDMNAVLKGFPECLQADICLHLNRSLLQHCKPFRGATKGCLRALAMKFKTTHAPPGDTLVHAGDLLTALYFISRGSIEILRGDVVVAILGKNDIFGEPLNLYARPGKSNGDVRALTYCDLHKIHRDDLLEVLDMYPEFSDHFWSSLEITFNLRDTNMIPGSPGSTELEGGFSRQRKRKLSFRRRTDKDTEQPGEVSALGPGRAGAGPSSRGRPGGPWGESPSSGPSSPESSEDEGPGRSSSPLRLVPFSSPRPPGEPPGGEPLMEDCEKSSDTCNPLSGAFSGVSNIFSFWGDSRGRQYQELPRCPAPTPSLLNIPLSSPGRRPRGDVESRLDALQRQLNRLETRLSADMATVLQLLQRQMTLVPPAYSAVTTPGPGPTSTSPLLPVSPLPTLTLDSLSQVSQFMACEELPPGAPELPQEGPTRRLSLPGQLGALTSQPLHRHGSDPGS

Consider `NCC(=O)N1C[C@H](NC(=O)c2ccccc2)C[C@H]1C(=O)NC1CCCC1`, for which the remaining at 3 h in data set [1] amounted to 90%. The Activity in data set [2] was 110.6%.
For `NCC(=O)N1C[C@H](NC(=O)c2ccccc2)C[C@H]1C(N)=O`, in data set [1], the remaining at 3 h was 27%. Also, in data set [2], the Activity worked out at 193.2%.
`CNC(=O)[C@@H]1C[C@@H](NC(=O)c2ccccc2)CN1C(=O)CN`: the remaining at 3 h in [1] was determined as 87%. Further, the Activity in [2] is given as 145%.
On the same counts, the results for `NCC(=O)N1C[C@H](NC(=O)c2ccccc2)C[C@H]1C(=O)N[C@@H]1CCOC1` are 100% and 143.5%.
For the compound `CC(=O)NCC(=O)N1C[C@H](NC(=O)c2ccccc2)C[C@H]1C(=O)O`, the clearance in data set [3] came out at 24 mL/min/kg. Besides, the Vd in data set [4] is 0.3 L/kg. For the same compound, the values for the Activity entry in data set [5], in data set [7] and in [2] were “Not Active”, “Not Active” and 165.7%, respectively. In addition, in [6], the outcome was Active. Also, the half-life in data set [8] is 72 min; in [9], above 30 min; in [13], 18 min; in data set [14] it was above 30 min. In data set [1], the remaining at 3 h came to 100%. Besides, the bioavailability in [10] came to 2%. In data set [11], the AUC was 66 ng·h/mL. Further, in data set [12], the Tmax turned out to be 15 min. The compound also gave a Cmax in data set [15] of 38 ng/mL.
For `CC(C)(C)NC(=O)[C@@H]1C[C@@H](NC(=O)c2ccccc2)CN1C(=O)CN`, the remaining at 3 h in data set [1] was 99%. Besides, in data set [2], the Activity is on record as 135.7%.
Taken in the same sequence, the figures for `CCNC(=O)[C@@H]1C[C@@H](NC(=O)c2ccccc2)CN1C(=O)CN` were 100% and 137.2%.
As to `NCC(=O)N1C[C@H](NC(=O)c2ccccc2)C[C@H]1C(=O)NC1CC1`, the clearance in data set [3] was 20 mL/min/kg. The Vd in data set [4] was determined as 0.6 L/kg. For the same compound, the Activity entry in [5] is “Not Active”; in [7] it was “Not Active”; in data set [2] it was 196%. Further, the result in data set [6] was Active. Moreover, the half-life in data set [8] was 72 min; in data set [9], above 30 min; in [13] it was 126 min; in data set [14], above 30 min. Moreover, the remaining at 3 h in [1] came to 96%. In data set [10], this compound had a bioavailability of 7%. For the same compound, in data set [11], the area under the curve (AUC) was found to be 305 ng·h/mL. For the same compound, the Tmax in data set [12] turned out to be 15 min. For the same compound, the Cmax in [15] came to 87 ng/mL.

As a reminder, the clearance is a measure of how efficiently the substance is removed, as volume per time. A higher clearance goes with a high capacity for elimination. In general, half-life refers to the time needed for the level to fall by half in the phase considered. What is called bioavailability is the share of a dose that reaches the circulation, judged against a reference dose that is usually intravenous. Low readings indicate little systemic uptake, high ones much systemic uptake. As usually defined, the AUC is the area under the concentration-time curve, a measure of exposure. What is called Tmax is the time from dosing to the highest level. Broadly, the Cmax is the highest concentration seen after dosing.

The values are drawn from ChEMBL document CHEMBL1153486, “Discovery of a class of potent gap-junction modifiers as novel antiarrhythmic agents” (Bioorg Med Chem Lett, 2009).
